The target in assay [1] is T1, Cystine/glutamate transporter (Homo sapiens) (UniProt Q9UPY5).
T1 sequence (whole entry): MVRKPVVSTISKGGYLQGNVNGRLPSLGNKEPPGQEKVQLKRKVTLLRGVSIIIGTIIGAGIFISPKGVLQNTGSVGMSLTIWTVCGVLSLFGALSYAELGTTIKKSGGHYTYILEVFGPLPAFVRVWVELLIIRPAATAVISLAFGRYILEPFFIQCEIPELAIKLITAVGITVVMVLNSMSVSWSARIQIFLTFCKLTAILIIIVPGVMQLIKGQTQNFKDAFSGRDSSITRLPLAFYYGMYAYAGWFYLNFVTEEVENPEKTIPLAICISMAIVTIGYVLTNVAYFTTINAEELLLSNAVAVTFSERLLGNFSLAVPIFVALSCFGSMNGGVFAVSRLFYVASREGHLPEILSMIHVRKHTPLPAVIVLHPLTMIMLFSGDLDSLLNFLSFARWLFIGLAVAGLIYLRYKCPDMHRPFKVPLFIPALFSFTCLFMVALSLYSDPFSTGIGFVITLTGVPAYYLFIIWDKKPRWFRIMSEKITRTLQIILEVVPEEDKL
Briefly: Inhibition of cystine/glutamate transporter in human SNB19 cells assessed as [3H]glutamate uptake at 500 uM. The format is cell-based. As to conditions: SNB-19. Set-up: scale not given: the % may be the effect or the level left. In short, it runs like this:
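SNB19 glioma cells were kept under Na-free conditions and system xc−-mediated uptake of 100 μM L-glutamate was measured with inhibitor at 500 μM. Uptake was corrected for non-specific uptake and normalized to protein content.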

For assay [2], the species on record is Rattus norvegicus. Description: Inhibition of VGLUT in rat synaptic vesicles assessed as glutamate uptake at 5 mM relative to control. On the set-up: scale not given: the % may be the effect or the level left. The method in brief:
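Rat brain synaptic vesicles were isolated and VGLUT-mediated uptake of 250 μM L-glutamate was measured with inhibitor at 5 mM. Uptake was corrected for non-specific uptake, normalized to protein content and expressed as % of control.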

Assay [3] addresses Excitatory amino acid transporter 3 (Homo sapiens) (UniProt P43005). Briefly: Inhibition of EAAT3-mediated D-aspartate transport at 100 uM.
Assay [4] can be described thus: Inhibition of VGLUT in rat synaptic vesicles assessed as inhibition of glutamate uptake. The method in brief: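 Dose–response for VGLUT inhibition in synaptic vesicles isolated from rat brain, using 250 μM L-glutamate as substrate. Uptake was corrected for non-specific uptake and normalized to protein; IC50 was taken from the dose curve.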
Assay [5] deals with Excitatory amino acid transporter 2 (Homo sapiens) (UniProt P43004). Description: Inhibition of EAAT2-mediated D-aspartate transport at 100 uM. The method in brief:
(§1)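 Transport by EAAT1, EAAT2 or EAAT3 was measured with 25 μM D-aspartate as substrate and inhibitor present at 100 μM.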

For assay [6], the target named is Excitatory amino acid transporter 1 (Homo sapiens) (UniProt P43003). Briefly: Inhibition of EAAT1-mediated D-aspartate transport at 100 uM. The method in brief: as §1
Excitatory amino acid transporter 1 (Homo sapiens), sequence (P43003 whole entry, the tested form may be a part): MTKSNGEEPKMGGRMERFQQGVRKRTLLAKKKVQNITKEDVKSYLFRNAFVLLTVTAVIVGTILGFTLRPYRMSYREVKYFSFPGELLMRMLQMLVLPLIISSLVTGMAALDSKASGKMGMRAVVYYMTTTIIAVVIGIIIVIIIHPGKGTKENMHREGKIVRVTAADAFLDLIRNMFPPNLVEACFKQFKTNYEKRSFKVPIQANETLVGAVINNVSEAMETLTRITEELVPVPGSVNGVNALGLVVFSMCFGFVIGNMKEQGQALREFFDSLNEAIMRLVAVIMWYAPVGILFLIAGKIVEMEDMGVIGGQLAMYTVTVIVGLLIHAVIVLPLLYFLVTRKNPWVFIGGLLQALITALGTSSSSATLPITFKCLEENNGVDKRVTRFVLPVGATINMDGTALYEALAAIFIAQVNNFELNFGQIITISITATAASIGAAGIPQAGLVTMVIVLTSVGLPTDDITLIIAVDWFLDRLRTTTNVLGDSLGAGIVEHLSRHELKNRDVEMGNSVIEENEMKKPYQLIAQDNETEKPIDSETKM
The species entered for assay [7] is Rattus norvegicus. Briefly: Inhibition of VGLUT in rat synaptic vesicles assessed as glutamate uptake at 500 uM relative to control. Set-up: scale not given: the % may be the effect or the level left.

Drawing on ChEMBL document CHEMBL1914336, “Use of the hydantoin isostere to produce inhibitors showing selectivity toward the vesicular glutamate transporter versus the obligate exchange transporter system x(c)(-)” (Bioorg Med Chem Lett, 2011), this text covers Activity, inhibition and IC50 for 23 compounds.

Each structure is given as a SMILES string. Some results are limits rather than exact numbers.

Excitatory amino acid transporter 3 (Homo sapiens), sequence (P43005 whole entry, looked up, the tested form may be a part): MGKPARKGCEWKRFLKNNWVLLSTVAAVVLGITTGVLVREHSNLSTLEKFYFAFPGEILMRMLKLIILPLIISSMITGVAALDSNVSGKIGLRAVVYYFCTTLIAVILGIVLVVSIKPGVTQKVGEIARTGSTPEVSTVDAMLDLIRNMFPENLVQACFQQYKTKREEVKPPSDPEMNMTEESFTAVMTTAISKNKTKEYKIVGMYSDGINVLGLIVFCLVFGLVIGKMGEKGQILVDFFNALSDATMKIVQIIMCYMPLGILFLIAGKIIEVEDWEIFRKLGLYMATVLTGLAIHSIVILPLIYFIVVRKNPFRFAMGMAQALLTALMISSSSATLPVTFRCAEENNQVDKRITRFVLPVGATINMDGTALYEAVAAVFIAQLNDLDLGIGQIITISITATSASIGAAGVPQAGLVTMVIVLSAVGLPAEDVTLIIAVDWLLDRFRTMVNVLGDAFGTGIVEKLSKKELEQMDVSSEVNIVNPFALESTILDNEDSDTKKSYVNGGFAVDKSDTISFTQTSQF
Excitatory amino acid transporter 2 (Homo sapiens), sequence (P43004 whole entry, the tested form may be a part): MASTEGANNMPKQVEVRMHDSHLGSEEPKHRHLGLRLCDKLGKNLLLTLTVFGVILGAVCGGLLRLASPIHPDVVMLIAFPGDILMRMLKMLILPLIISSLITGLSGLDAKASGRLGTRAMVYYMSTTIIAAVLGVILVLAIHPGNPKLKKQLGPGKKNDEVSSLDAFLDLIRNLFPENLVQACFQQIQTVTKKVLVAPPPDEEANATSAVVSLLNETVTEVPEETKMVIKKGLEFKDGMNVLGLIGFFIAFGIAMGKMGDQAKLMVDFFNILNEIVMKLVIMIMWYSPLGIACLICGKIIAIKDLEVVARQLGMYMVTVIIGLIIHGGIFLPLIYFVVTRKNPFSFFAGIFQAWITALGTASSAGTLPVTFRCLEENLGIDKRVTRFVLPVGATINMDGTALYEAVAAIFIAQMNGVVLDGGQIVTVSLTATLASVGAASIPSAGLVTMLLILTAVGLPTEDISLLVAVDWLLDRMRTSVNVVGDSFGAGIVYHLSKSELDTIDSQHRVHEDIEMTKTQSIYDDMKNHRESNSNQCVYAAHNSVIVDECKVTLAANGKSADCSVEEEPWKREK

Consider `CN(C)c1ccc(/C=C/C2NC(=O)NC2=O)cc1` (stereo not given), for which the Activity in assay [1] was 90%; in the assay filed under Rattus norvegicus [2], 63%.

Consider `O=C1NC(=O)C(c2csc3ccccc23)N1` (stereo not given), for which the Activity in assay [1] was 118%; in the assay listed under Rattus norvegicus [2] it was 79%.

Consider `CN(C)c1ccc(C2NC(=O)NC2=O)cc1` (stereo not given), for which the figures for the Activity (in assay [1]; in the assay filed under Rattus norvegicus [2]) were 87% and 23%, respectively.

Regarding `Cc1cc(C2NC(=O)NC2=O)sc1C` (stereo not given), the values for the Activity (in assay [1]; in the assay filed under Rattus norvegicus [2]) were 87% and 93%, respectively.

As for `O=C1NC(=O)C(c2c3ccccc3cc3ccccc23)N1` (stereo not given), the Activity (in assay [1]; in the assay listed under Rattus norvegicus [2]) was 81% in each case.

Consider `O=Cc1ccc(C2NC(=O)NC2=O)s1` (racemic), for which the inhibition in assay [3], in assay [5] and in assay [6] was below 12% throughout. Further, the IC50 in assay [4] stood at 355 µM. Moreover, the Activity in assay [1] stood at 49%; in the assay filed under Rattus norvegicus [2], 5%.

As for `COC(=O)c1ccc(-c2ccc(C3NC(=O)NC3=O)cc2)cc1` (stereo not given), the values for the Activity (in assay [1]; in the assay listed under Rattus norvegicus [2]) were 93% and 95%, respectively.

`O=C1NC(=O)C(c2ccc(C3NC(=O)NC3=O)s2)N1` (stereo not given): the inhibition in assay [3], in assay [5] and in assay [6] was below 12% in each case. The IC50 in assay [4] came to 511 µM. Moreover, the Activity in assay [1] turned out to be 51%; in the assay listed under Rattus norvegicus [2], 6%.

For the compound `Nc1c(/N=N/c2ccc(-c3ccc(/N=N/c4cc(S(=O)(=O)O)c5ccccc5c4N)cc3)cc2)cc(S(=O)(=O)O)c2ccccc12`, the Activity in the assay listed under Rattus norvegicus [7] is 31%; in assay [1], 82%; in the assay filed under Rattus norvegicus [2], 0%.

`O=C1NC(c2cccc3ccccc23)C(=O)N1CCCCN1C(=O)NC(c2cccc3ccccc23)C1=O` (stereo not given): the Activity was found to be 92% in assay [1] and 74% in the assay filed under Rattus norvegicus [2].

As to `N[C@@H](CS)C(=O)O`, the Activity in assay [1] stood at 22%; in the assay listed under Rattus norvegicus [2] it was 90%.

Take `O=C1NC(=O)C(c2cccnc2)N1` (stereo not given): the Activity is 95% in assay [1] and 111% in the assay listed under Rattus norvegicus [2].

Consider `O=C1NC(=O)C(c2ccc(S(=O)(=O)O)cc2S(=O)(=O)O)N1` (racemic), for which the Activity worked out at 100% in assay [1] and 11% in the assay listed under Rattus norvegicus [2].

Take `O=C1NC(=O)C(c2ccc(-c3ccc(C(=O)O)cc3)cc2)N1` (stereo not given): the values for the Activity (in assay [1]; in the assay listed under Rattus norvegicus [2]) were 104% and 37%, respectively.

For `O=C1NC(=O)C(c2ccc(Br)s2)N1` (stereo not given), the Activity in assay [1] was 65%; in the assay filed under Rattus norvegicus [2], 75%.

Turning to `O=C1NC(c2cccc3ccccc23)C(=O)N1CCCN1C(=O)NC(c2cccc3ccccc23)C1=O` (stereo not given), the Activity in assay [1] was 80%; in the assay listed under Rattus norvegicus [2] it was 97%.

As to `O=C1NC(=O)C(c2cccc3ccccc23)N1` (stereo not given), the Activity was determined as 83% in assay [1] and 91% in the assay listed under Rattus norvegicus [2].

For the compound `O=C1NC(=O)C(c2ccccc2S(=O)(=O)O)N1` (stereo not given), the Activity amounted to 100% in assay [1] and 121% in the assay filed under Rattus norvegicus [2].

Consider `O=C1NC(=O)C(c2ccc(C3NC(=O)NC3=O)cc2)N1` (stereo not given), for which the figures for the Activity (in assay [1]; in the assay listed under Rattus norvegicus [2]) were 85% and 78%, respectively.

As for `O=C1NC(=O)C(c2ccc(-c3cccs3)s2)N1` (stereo not given), the Activity came to 85% in assay [1] and 87% in the assay listed under Rattus norvegicus [2].

Consider `O=C1NC(=O)C(Cc2ccccc2)N1` (stereo not given), for which the Activity in assay [1] turned out to be 53%; in the assay listed under Rattus norvegicus [2] it was 80%.

As to `Cc1ccc(C2NC(=O)NC2=O)s1` (stereo not given), the values for the Activity (in assay [1]; in the assay listed under Rattus norvegicus [2]) were 66% and 76%, respectively.

As for `O=C1NC(=O)C(c2c[nH]cn2)N1` (stereo not given), the Activity in assay [1] was 82%; in the assay listed under Rattus norvegicus [2], 103%.

A word on the inhibition: it is the drop in the measured response relative to a control, in per cent. As a reminder, the IC50 is the point on the concentration scale where inhibition reaches its midpoint.
